Reference: ChEMBL document CHEMBL1129492, “Structure-activity relationships among 2-substituted 5,6-dichloro-, 4,6-dichloro-, and 4,5-dichloro-1-[(2-hydroxyethoxy) methyl]- and -1-[(1,3-dihydroxy-2-propoxy) methyl]benzimidazoles” (J Med Chem, 1996)

Assays:
HFF = test: Visual cytotoxicity of compound on HFF cells at time of HCMV plaque enumeration; assay type: functional, cell-based; details: Homo sapiens
How it was run: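 Stationary, uninfected HFF cells in the HCMV plaque assay were scored microscopically for cytotoxicity when plaques were enumerated, after 7 days at 37 °C.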

Human alphaherpesvirus 1 = test: Antiviral activity against herpes simplex virus type 1 (HSV-1) in an ELISA assay; assay type: functional, organism-based
How it was run: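 BSC-1 cells (10 000/well, MEM(E) + 10% calf serum) incubated overnight at 37 °C, then given drug in quadruplicate with HSV-1 at 100 PFU/well. After 3 days at 37 °C, plates were blocked and probed with HRP-conjugated rabbit anti-HSV-1 antibody and developed with tetramethylbenzidine. Absorbance was read at 450 and 570 nm. Percent reduction was taken versus virus without drug.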

Human betaherpesvirus 5 [1] = test: Antiviral activity against human cytomegalovirus (HCM virus) in plaque assay; assay type: functional, organism-based
How it was run: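 HCMV Towne strain (plaque-purified P_O) at ca. 100 PFU/cm² on HFF cell sheets. After adsorption, compound in growth medium was added to duplicate wells at four to eight concentrations. Incubated 7 days at 37 °C, then crystal violet staining and microscopic plaque counts. Percent plaque reduction versus no drug; IC50 from regression lines.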

KB [2] = test: Inhibitory activity of compound against KB cell growth; assay type: functional, cell-based; details: Homo sapiens
How it was run: (§1)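 KB cells plated at 3000-5000 cells/well and held overnight at 37 °C. Compound added in quadruplicate at six to eight concentrations, then 48 h at 37 °C in CO₂ (about two population doublings). Cells fixed with 95% ethanol, stained with 0.1% crystal violet, dye eluted with acidified ethanol and read at 570 nm. IC50 from regression.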

Human betaherpesvirus 5 [3] = test: Antiviral activity of compound against HCMvirus in yield reduction experiments; assay type: functional
How it was run: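 HCMV Towne strain (plaque-purified isolate P_O) grown on HFF cells in 96-well dishes, infected at moi 0.5-1 PFU/cell. After adsorption, compound added in 1:3 serial dilutions from 100 to 0.14 µM, in duplicate. 7 days at 37 °C, then one freeze-thaw. Progeny titred by plaque count on fresh HFF monolayers.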

KB [4] = test: Inhibitory activity of compound against KB cell growth [>-indicates IC50/IC90 was not reached at the noted (highest) concentration tested]; assay type: functional, cell-based; details: Homo sapiens; how it was run: as §1
Human betaherpesvirus 5 [5] = test: Antiviral activity of compound against HCM virus in yield reduction experiments; assay type: functional
How it was run: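 HFF cells infected with HCMV (Towne) at moi 0.5-1 PFU/cell, then given compound serially diluted 1:3 (100 to 0.14 µM) in duplicate. After 7 days at 37 °C, one freeze-thaw cycle. Progeny virus was titered by 1:3 serial dilution on fresh HFF monolayers with plaque counting. IC90 reported.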

IC50 (Human alphaherpesvirus 1) [µM] | IC50 (Human betaherpesvirus 5 [1]) [µM] | IC50 (KB [2]) [µM] | IC50 (KB [4]) [µM] | IC90 (Human betaherpesvirus 5 [5]) [µM] | Structure (SMILES) | IC50 (HFF) [µM] | IC90 (Human betaherpesvirus 5 [3]) [µM]
> 100 | > 100 | > 100 | – | – | Nc1nc2cc(Cl)c(Cl)cc2n1COCCO | > 100 | –
> 100 | > 100 | > 100 | – | – | OCCOCn1cnc2cc(Cl)c(Cl)cc21 | > 100 | –
> 100 | > 100 | – | > 100 | – | OCC(CO)OCn1cnc2cc(Cl)c(Cl)cc21 | > 100 | –
100 | > 100 | – | > 100 | 25 | OCC(CO)OCn1c(Br)nc2cc(Cl)c(Cl)cc21 | > 100 | –
> 100 | > 320 | > 320 | – | – | OCCOCn1c(Cl)nc2cc(Cl)c(Cl)cc21 | > 320 | –
100 | > 100 | – | > 100 | – | OCC(CO)OCn1c(Cl)nc2c(Cl)c(Cl)ccc21 | > 100 | –
> 100 | > 100 | – | > 100 | – | CN(C)c1nc2c(Cl)c(Cl)ccc2n1COC(CO)CO | > 100 | –
100 | > 100 | > 100 | – | – | Nc1nc2c(Cl)cc(Cl)cc2n1COCCO | – | –
> 100 | > 100 | > 100 | – | – | OCCOCn1c(Cl)nc2c(Cl)c(Cl)ccc21 | > 100 | –
> 100 | > 100 | – | > 100 | – | CN(C)c1nc2cc(Cl)c(Cl)cc2n1COC(CO)CO | > 100 | –
> 100 | > 100 | > 100 | – | – | CNc1nc2c(Cl)c(Cl)ccc2n1COCCO | > 100 | –
> 100 | > 100 | – | > 100 | – | Nc1nc2cc(Cl)c(Cl)cc2n1COC(CO)CO | > 100 | –
> 100 | > 100 | – | – | – | CN(C)c1nc2c(Cl)cc(Cl)cc2n1COCCO | – | –
– | 136 | – | > 100 | 50 | OCC(CO)OCn1c(Br)nc2c(Cl)cc(Cl)cc21 | 161 | –
> 100 | > 100 | > 100 | – | – | CNc1nc2cc(Cl)c(Cl)cc2n1COCCO | > 100 | –
> 100 | > 100 | > 100 | – | – | CNc1nc2c(Cl)cc(Cl)cc2n1COCCO | > 100 | –
> 100 | > 100 | > 100 | – | – | OCCOCn1c(Br)nc2c(Cl)c(Cl)ccc21 | > 100 | –
55 | 35 | – | 60 | – | OCC(CO)OCn1c(SCc2ccccc2)nc2c(Cl)c(Cl)ccc21 | 32 | –
– | > 100 | – | – | – | Nc1nc2c(Cl)cc(Cl)cc2n1COC(CO)CO | 100 | –
> 100 | > 100 | > 100 | – | – | OCCOCn1c(S)nc2c(Cl)c(Cl)ccc21 | > 100 | –
> 100 | > 100 | > 100 | – | – | OCCOCn1cnc2c(Cl)c(Cl)ccc21 | > 100 | –
> 100 | > 100 | > 100 | – | – | OCCOCn1c(S)nc2c(Cl)cc(Cl)cc21 | > 100 | –
> 100 | > 100 | – | > 100 | – | OCC(CO)OCn1c(S)nc2c(Cl)cc(Cl)cc21 | > 100 | –
– | > 100 | – | – | – | OCC(CO)OCn1c(Cl)nc2c(Cl)cc(Cl)cc21 | > 100 | –
> 100 | > 100 | – | > 100 | – | CNc1nc2c(Cl)c(Cl)ccc2n1COC(CO)CO | > 100 | –
> 100 | > 100 | – | – | – | OCCOCn1c(Cl)nc2c(Cl)cc(Cl)cc21 | – | –
> 100 | > 100 | > 100 | – | – | OCCOCn1c(Br)nc2c(Cl)cc(Cl)cc21 | > 100 | –
> 100 | 50 | > 100 | – | – | OCCOCn1c(SCc2ccccc2)nc2c(Cl)cc(Cl)cc21 | 32 | –
> 100 | > 100 | – | > 100 | – | OCC(CO)OCn1c(SCc2ccccc2)nc2cc(Cl)c(Cl)cc21 | > 100 | –

Continued, compound first:

Structure (SMILES) | IC50 (Human alphaherpesvirus 1) [µM] | IC50 (Human betaherpesvirus 5 [1]) [µM] | IC50 (KB [2]) [µM] | IC50 (KB [4]) [µM] | IC90 (Human betaherpesvirus 5 [5]) [µM] | IC50 (HFF) [µM] | IC90 (Human betaherpesvirus 5 [3]) [µM]
OC[C@H]1O[C@@H](n2c(Cl)nc3cc(Cl)c(Cl)cc32)[C@H](O)[C@@H]1O | – | – | – | – | – | – | 1.4
CNc1nc2c(Cl)cc(Cl)cc2n1COC(CO)CO | – | > 100 | – | – | – | 100 | –
OCC(CO)OCn1c(Cl)nc2cc(Cl)c(Cl)cc21 | > 100 | > 100 | – | > 100 | – | > 100 | –
OCC(CO)OCn1c(Br)nc2c(Cl)c(Cl)ccc21 | > 100 | > 100 | – | > 100 | – | > 100 | –
OCCOCn1cnc2c(Cl)cc(Cl)cc21 | > 100 | > 100 | > 100 | – | – | > 100 | –
OCCOCn1c(Br)nc2cc(Cl)c(Cl)cc21 | > 100 | > 100 | > 100 | – | – | > 100 | –
OCC(CO)OCn1c(S)nc2cc(Cl)c(Cl)cc21 | 55 | > 100 | – | > 100 | – | > 100 | –
OCC(CO)OCn1cnc2c(Cl)c(Cl)ccc21 | > 100 | > 100 | – | > 100 | – | > 100 | –
Nc1nc2c(ncn2COC(CO)CO)c(=O)[nH]1 [GANCICLOVIR] | – | – | – | > 100 | 1.6 | > 100 | –
OCC(CO)OCn1c(S)nc2c(Cl)c(Cl)ccc21 | > 100 | > 100 | – | > 100 | – | > 100 | –
CN(C)c1nc2c(Cl)cc(Cl)cc2n1COC(CO)CO | > 100 | > 100 | – | > 100 | – | > 100 | –
OCCOCn1c(S)nc2cc(Cl)c(Cl)cc21 | > 100 | > 100 | > 100 | – | – | 100 | –
OC[C@H]1O[C@H](n2c(Br)nc3cc(Cl)c(Cl)cc32)[C@@H](O)[C@H]1O | – | – | – | > 100 | – | – | 0.2
Nc1nc2c(Cl)c(Cl)ccc2n1COC(CO)CO | > 100 | > 100 | – | > 100 | – | > 100 | –
CNc1nc2cc(Cl)c(Cl)cc2n1COC(CO)CO | > 100 | > 100 | – | > 100 | – | > 100 | –
CN(C)c1nc2cc(Cl)c(Cl)cc2n1COCCO | > 100 | > 100 | > 100 | – | – | > 100 | –
Nc1nc2c(Cl)c(Cl)ccc2n1COCCO | > 100 | > 100 | > 100 | – | – | > 100 | –
OCCOCn1c(SCc2ccccc2)nc2c(Cl)c(Cl)ccc21 | > 100 | 30 | 35 | – | – | 32 | –
OCCOCn1c(SCc2ccccc2)nc2cc(Cl)c(Cl)cc21 | 45 | 40 | 55 | – | – | 32 | –
